This is a sample that favours compounds with a hit; in the whole collection about 1.9% have one here.
CHRM5 agonist: CHRM5 agonism in calcium assay | P08912 | CHO-K1 hM5 cells, Fluo-8 calcium fluorescence; 0% DMSO wells, 100% maximal acetylcholine response | activation, % at 3 µM | 360,000 tested, 0.19% active;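 active = activation above the run's mean over test compounds plus 3 SD, cut at about 23% in these data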;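 also: signal is peak over basal fluorescence ratio across the kinetic read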
CHRM5 antagonist: CHRM5 antagonism in calcium assay; P08912; CHO-hM5 cells, Fluo-8 calcium fluorescence, ACh EC80; inhibition, % at 3 µM; 360,000 tested, 0.59% active; AID 624040;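 active = inhibition above a per-plate cutoff, the mean of that plate's test compounds plus 3 SD, cut at about 27% in these data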;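 also: 0% = acetylcholine EC80 with DMSO and 100% = DMSO without agonist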
M4 PAM: CHRM4 positive allosteric modulation. P08173. CHO-K1 hM4/Gqi5, Fluo-8 calcium fluorescence, ACh EC20; 0% = ACh EC20, 100% = maximal ACh. activation, % at 3 µM. 360,000 tested, 0.4% active;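 active = activation above its plate's cutoff, the mean activation of sample wells plus 3 SD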
Target sequence (P08173 whole entry, looked up): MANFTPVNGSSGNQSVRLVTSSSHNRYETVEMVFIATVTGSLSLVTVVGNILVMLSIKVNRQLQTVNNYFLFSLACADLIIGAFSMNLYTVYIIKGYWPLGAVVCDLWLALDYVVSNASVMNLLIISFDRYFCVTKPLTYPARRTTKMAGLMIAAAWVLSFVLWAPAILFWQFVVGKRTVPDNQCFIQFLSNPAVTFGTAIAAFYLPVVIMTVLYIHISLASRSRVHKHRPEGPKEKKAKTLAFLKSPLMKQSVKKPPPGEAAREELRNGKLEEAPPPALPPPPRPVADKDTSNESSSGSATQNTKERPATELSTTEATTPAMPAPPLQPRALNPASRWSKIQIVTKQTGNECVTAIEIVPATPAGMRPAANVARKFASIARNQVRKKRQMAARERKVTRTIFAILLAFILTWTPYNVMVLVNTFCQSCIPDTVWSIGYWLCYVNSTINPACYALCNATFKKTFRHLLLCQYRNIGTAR
M5 PAM: CHRM5 positive allosteric modulation | P08912 | CHO-K1 hM5, Fluo-8 calcium, ACh EC20 PAM; 0% = ACh EC20, 100% = ACh EC100 | activation, % at 3 µM | 360,000 tested, 0.3% active;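 active = activation above the run cutoff, the mean activation of all test compounds plus 3 SD, cut at about 18% in these data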
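Probe or stimulus: acetylcholine, EC20 level; Assay system: human M5 receptor in CHO-K1 cells; Schedule: compound preincubation 140 s before EC20 acetylcholine addition; Technique: intracellular calcium via Fluo-8 fluorescence; Dosing: single-point, 3 µM nominal; Read-out basis: percent activation from peak-over-basal fluorescence ratio, scaled EC20-to-EC100 acetylcholine; Repeats: one well per compound, no replicates.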
M4 ag: CHRM4 agonism in calcium assay. CHO-K1 hM4/Gqi5, Fluo-8 calcium fluorescence; vehicle 0%, full acetylcholine response 100%. activation, % at 3 µM. 360,000 tested, 0.14% active. AID 624127;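 active = activation above the run mean over all test wells plus 3 SD, cut at about 32% in these data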;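 also: peak over basal fluorescence ratio per well then scaled between controls; 0% = DMSO wells and 100% = acetylcholine at EC100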
M4 antag: antagonists of human muscarinic M4 receptor (CHRM4). P08173. CHO-hM4 cells, ACh EC80, Fluo-8 calcium fluorescence. inhibition, % at 3 µM. 360,000 tested, 0.73% active. AID 624125;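 active = inhibition above its plate's cutoff, the mean inhibition of sample wells plus 3 SD, cut at about 27% in these data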;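 also: 0% = acetylcholine EC80 with DMSO and 100% = DMSO without agonist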
* hit, by the source's call.

`Clc1cccc2sc(N3CCOCC3)nc12` gave CHRM5 agonist -8.9, CHRM5 antagonist -8.9, M4 PAM 10.1, M5 PAM 26.2*, M4 ag 1.9 and M4 antag -18.6.
For Cc1c(-n2cc(C(=O)c3cc(F)ccc3O)cc(C#N)c2=O)c(=O)n(-c2ccccc2)n1C the results were CHRM5 agonist 2.4, CHRM5 antagonist -0.2, M4 PAM 1.5, M5 PAM 1.0, M4 ag 3.4 and M4 antag -4.5.
`COc1ccc(CC(=O)Nc2nc(-c3ccc(OC)c(OC)c3)cs2)cc1OC` gave CHRM5 agonist 23.4*, CHRM5 antagonist -0.7, M4 PAM -0.8, M5 PAM -12.4, M4 ag 25.1 and M4 antag -13.7.
For COc1cccc(OC)c1OCCCCCCN1CCN(C)CC1 the results were CHRM5 agonist -6.4, CHRM5 antagonist 1.6, M4 PAM 1.9, M5 PAM 1.3, M4 ag 1.2 and M4 antag -6.8.
CSC(=S)N/N=C/c1ccc(N(C)C)cc1 was read as CHRM5 agonist -0.9, CHRM5 antagonist 10.2, M4 PAM 0.4, M5 PAM -0.7, M4 ag -0.3 and M4 antag -2.1.
`CC(OC(=O)c1ccco1)C(=O)Nc1ccc(C(F)(F)F)cc1` (centres undefined) gave CHRM5 agonist -3.7, CHRM5 antagonist 6.4, M4 PAM 6.6, M5 PAM -2.1, M4 ag 1.2 and M4 antag -9.4.
Screening Cc1cc(C)cc(NC(=O)CSc2nc3[nH]ncc3c(=O)[nH]2)c1 returned CHRM5 agonist -4.5, CHRM5 antagonist -4.5, M4 PAM 31.2*, M5 PAM 21.8*, M4 ag 0.9 and M4 antag -8.7.
CCCCn1c(N)c(N(CC)C(=O)c2cc(S(=O)(=O)N3CCCCCC3)ccc2OC)c(=O)[nH]c1=O was read as CHRM5 agonist 0.3, CHRM5 antagonist 0.8, M4 PAM 6.7, M5 PAM 3.7, M4 ag 0.7 and M4 antag 8.2.
`CCOC(=O)C1=CC[C@@H](c2ccccc2)N(S(=O)(=O)c2ccc(C)cc2)[C@H]1c1ccc(C#N)cc1` gave CHRM5 agonist -1.8, CHRM5 antagonist 2.8, M4 PAM -14.2, M5 PAM -11.8, M4 ag -0.1 and M4 antag -3.2.
`O=C(Nc1cccc2ccccc12)NC1CCCCC1O` (centres undefined) gave CHRM5 agonist -3.6, CHRM5 antagonist 0.0, M4 PAM 5.2, M5 PAM 1.3, M4 ag 1.1 and M4 antag -1.9.
Screening CCOC(=O)c1sc(=S)n(-c2ccccc2)c1SC returned CHRM5 agonist -7.4, CHRM5 antagonist 1.8, M4 PAM -17.7, M5 PAM -11.4, M4 ag -1.8 and M4 antag 14.1.
Screening COc1ccc(-n2nnnc2C(c2cccc3ccccc23)N2CCN(C/C=C/c3ccccc3)CC2)cc1 (centres undefined) returned CHRM5 agonist -2.5, CHRM5 antagonist 10.5, M4 PAM -10.5, M5 PAM -16.9, M4 ag 1.7 and M4 antag 8.8.
O=C(CCc1ccccc1)NC(NC(=S)Nc1cccc(Cl)c1)C(Cl)(Cl)Cl (centres undefined) was read as CHRM5 agonist 5.8, CHRM5 antagonist 34.2*, M4 PAM -8.2, M5 PAM -14.1, M4 ag 12.3 and M4 antag 6.6.
CC(C)(C)NC(=O)C1c2ccccc2OCC(=O)N1CC(F)(F)F (centres undefined) was read as CHRM5 agonist -1.0, CHRM5 antagonist 3.9, M4 PAM 7.1, M5 PAM -6.0, M4 ag -0.2 and M4 antag -12.1.
For CCOC(=O)C1CCCN(c2cc(=O)n(Cc3ccc(F)cc3)c(=O)[nH]2)C1 (centres undefined) the results were CHRM5 agonist 23.9*, CHRM5 antagonist -6.1, M4 PAM 0.1, M5 PAM -2.6, M4 ag 3.9 and M4 antag 3.9.
Screening O=C(CSc1nnnn1C1CC2CCC1C2)Nc1ccnc2ccccc12 (centres undefined) returned CHRM5 agonist 10.4, CHRM5 antagonist 31.9*, M4 PAM -15.9, M5 PAM -15.6, M4 ag 14.6 and M4 antag 25.2.
O=C(C1CC1)n1cc(C(=S)N2CCOCC2)c2ccccc21 was read as CHRM5 agonist -3.7, CHRM5 antagonist -7.9, M4 PAM 20.8*, M5 PAM 13.4, M4 ag 3.5 and M4 antag 1.0.
Screening COC(=O)C[C@H]1CC[C@@H](NC(=O)Nc2cccc(OC)c2)[C@@H](CO)O1 returned CHRM5 agonist 0.9, CHRM5 antagonist -5.0, M4 PAM 5.4, M5 PAM 3.4, M4 ag 0.9 and M4 antag -3.0.
COc1ccc(CC(=O)NC(c2ccccc2)c2ccc(C)cc2)c(OC)c1 (centres undefined) was read as CHRM5 agonist -5.0, CHRM5 antagonist 1.4, M4 PAM -9.3, M5 PAM 2.3, M4 ag -1.5 and M4 antag 5.5.
For Nc1cccc2cc(-c3ccccc3)oc12 the results were CHRM5 agonist 4.3, CHRM5 antagonist -2.9, M4 PAM 24.9*, M5 PAM -3.5, M4 ag 0.7 and M4 antag -16.0.
NS(=O)(=O)c1ccc(N2CCN(C(=O)C3COc4ccccc4O3)CC2)nc1 (centres undefined) was read as CHRM5 agonist 2.4, CHRM5 antagonist -3.9, M4 PAM 7.4, M5 PAM -0.1, M4 ag 3.0 and M4 antag 3.2.
Cc1nc2ccccn2c1-c1csc(Nc2cccc(O)c2)n1 was read as CHRM5 agonist 2.6, CHRM5 antagonist 5.6, M4 PAM -10.6, M5 PAM -14.3, M4 ag 13.2 and M4 antag -1.8.
`O=C(CN1CCOCC1)Nc1nc(-c2ccccc2Cl)cs1` gave CHRM5 agonist 1.7, CHRM5 antagonist 13.9, M4 PAM -12.5, M5 PAM -11.0, M4 ag 16.7 and M4 antag -6.0.
Screening Cc1sc2nc[nH]c(=O)c2c1-c1ccc(Cl)cc1 returned CHRM5 agonist 5.1, CHRM5 antagonist 10.6, M4 PAM -1.9, M5 PAM 1.2, M4 ag 1.0 and M4 antag 7.1.
`CCCCN(CC)C(=O)c1n[nH]c(=O)c2ccccc12` gave CHRM5 agonist 6.8, CHRM5 antagonist -15.7, M4 PAM 24.9, M5 PAM 25.3*, M4 ag 1.6 and M4 antag -3.2.
Screening Cc1cc(N2CCN(C(C(=O)NC3CCCC3)C(C)(C)C)CC2)c2ccccc2n1 (centres undefined) returned CHRM5 agonist -4.3, CHRM5 antagonist -2.9, M4 PAM -10.2, M5 PAM -0.9, M4 ag 2.2 and M4 antag -4.1.

Screens deposited in PubChem BioAssay by The Scripps Research Institute Molecular Screening Center.
